According to ChEMBL document CHEMBL5705906 (Nat Commun, 2017):
Activity calls are given as the source filed them. The calls are words filed in the database; no cut-off is given here.

Key:
PC-9 [1] = assay: Inhibition of EGFR T790M/del19 mutant in human PC-9 cells assessed as reduction in S6 phosphorylation at 10 to 1000 nM by Western blotting analysis; format: cell-based; details: dose 10-1000 nM
PC-9 [2] = assay: Inhibition of EGFR T790M/del19 mutant in human PC-9 cells assessed as reduction in ERK phosphorylation at 10 to 1000 nM by Western blotting analysis; format: cell-based; details: dose 10-1000 nM
BaF3 [3] = assay: Inhibition of EGFR-C797S/T790M/del19 mutant in mouse BaF3 cells assessed as reduction in S6 phosphorylation at 10 to 1000 nM by Western blotting analysis; format: cell-based; details: dose 10-1000 nM
BaF3 [4] = assay: Inhibition of EGFR-C797S/T790M/del19 mutant in mouse BaF3 cells assessed as reduction in EGFR phosphorylation at 10 to 1000 nM by Western blotting analysis; format: cell-based; details: dose 10-1000 nM
PC-9 [5] = assay: Inhibition of EGFR T790M/del19 mutant in human PC-9 cells assessed as reduction in Akt phosphorylation at 10 to 1000 nM by Western blotting analysis; format: cell-based; details: dose 10-1000 nM
BaF3 [6] = assay: Inhibition of EGFR-C797S/T790M/del19 mutant in mouse BaF3 cells assessed as reduction in ERK phosphorylation at 10 to 1000 nM by Western blotting analysis; format: cell-based; details: dose 10-1000 nM
NCI-H460 = assay: Anticancer activity against KRAS-mutated human NCI-H460 cells assessed as reduction in cell viability at 1 to 10000 nM incubated for 72 hrs by CellTiter-Glo assay; format: functional, cell-based; details: dose 1-10000 nM
BaF3 [7] = assay: Inhibition of EGFR-C797S/T790M/del19 mutant in mouse BaF3 cells assessed as reduction in ERK protein level at 10 to 1000 nM by Western blotting analysis; format: cell-based; details: dose 10-1000 nM
BaF3 [8] = assay: Inhibition of EGFR-C797S/T790M/del19 mutant in mouse BaF3 cells assessed as reduction in Akt phosphorylation at 10 to 1000 nM by Western blotting analysis; format: cell-based; details: dose 10-1000 nM
PC-9 [9] = assay: Inhibition of EGFR T790M/del19 mutant in human PC-9 cells assessed as reduction in EGFR phosphorylation at 10 to 1000 nM by Western blotting analysis; format: cell-based; details: dose 10-1000 nM
BaF3 [10] = assay: Inhibition of EGFR-C797S/T790M/del19 mutant in mouse BaF3 cells assessed as reduction in S6 protein level at 10 to 1000 nM by Western blotting analysis; format: cell-based; details: dose 10-1000 nM
A549 = assay: Anticancer activity against KRAS-mutated human A549 cells assessed as reduction in cell viability at 1 to 10000 nM incubated for 72 hrs by CellTiter-Glo assay; format: functional, cell-based; details: dose 1-10000 nM
BaF3 [11] = assay: Inhibition of EGFR-C797S/T790M/del19 mutant in mouse BaF3 cells assessed as reduction in Akt protein level at 10 to 1000 nM by Western blotting analysis; format: cell-based; details: dose 10-1000 nM
BaF3 [12] = assay: Inhibition of EGFR-C797S/T790M/L858R mutant in mouse BaF3 cells assessed as inhibition of S6 phosphorylation at 10 to 1000 nM incubated for 6 hrs by Western blotting analysis; format: cell-based; details: dose 10-1000 nM
How it was run: (§1)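 Ba/F3 cells expressing EGFR-L858R-series mutants treated with inhibitors for 6 h. SDS lysates quantified by BCA, run on SDS-PAGE and blotted to PVDF. Probed for phospho-EGFR (Tyr1068), total EGFR and downstream phospho-proteins.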

BaF3 [13] = assay: Inhibition of EGFR-C797S/T790M/L858R mutant in mouse BaF3 cells assessed as inhibition of EGFR phosphorylation at 10 to 1000 nM incubated for 6 hrs by Western blotting analysis; format: cell-based; details: dose 10-1000 nM; how it was run: as §1
BaF3 [14] = assay: Inhibition of EGFR-C797S/T790M/L858R mutant expressed in mouse BaF3 cells assessed as inhibition of ERK phosphorylation at 10 to 1000 nM incubated for 6 hrs by Western blotting analysis; format: cell-based; details: dose 10-1000 nM; how it was run: as §1
BaF3 [15] = assay: Inhibition of EGFR-C797S/T790M/L858R mutant expressed in mouse BaF3 cells assessed as inhibition of Akt phosphorylation at 10 to 1000 nM incubated for 6 hrs by Western blotting analysis; format: cell-based; details: dose 10-1000 nM; how it was run: as §1
PC-9 [16] = format: functional, organism-based; details: Homo sapiens, dose 50.0 mg/kg, route po, time 60.0 day
[17] = system: Ba/F3 EGFR-Del19/T790M/C797S; assay: Cytotoxicity against mouse Ba/F3 EGFR-Del19/T790M/C797S cells assessed as inhibition of cell viability by measuring fold change at 300 nM incubated for 72 hrs in presence of cetuximab by CellTiter-Glo assay; format: functional, cell-based
PC-9 [18] = format: functional, organism-based; details: Homo sapiens, dose 50.0 mg/kg, route po, time 60.0 day; remark: listed apart in the source
PC-9 [19] = assay: Anti-tumor activity against EGFR T790M/del19 mutant expressing gefitinib-resistant human PC-9 cells xenografted in Balb-c nu/nu mouse assessed as growth inhibition at 50 mg/kg, po administered for 42 days; format: functional, organism-based; details: time 42.0 day
How it was run: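 Balb-c nu/nu mice were implanted subcutaneously with 6×10^6 PC9-triple-mutant or PC9-T790M cells in 100 µl 1:2 Matrigel. At a mean tumour volume of ~200 mm³, mice were randomized (top and bottom 5% excluded) and dosed once daily by oral gavage. Caliper volume (0.5×L×W²) was measured twice weekly and expressed relative to day 0. n≥6 per group; Mann-Whitney U test.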

PC-9 [20] = format: functional, organism-based; details: Homo sapiens, dose 50.0 mg/kg, route po, time 15.0 day
PC-9 [21] = assay: Anti-tumor activity against EGFR T790M/del19 mutant expressing gefitinib-resistant human PC-9 cells xenografted in Balb-c nu/nu mouse assessed as prolonged survival at 50 mg/kg, po administered for 42 days; format: functional, organism-based; details: time 42.0 day

SMILES: CN(C)C/C=C/C(=O)Nc1cc2c(Nc3ccc(F)c(Cl)c3)ncnc2cc1O[C@H]1CCOC1 [AFATINIB]
- inhibition (PC-9 [1]): Active
- inhibition (PC-9 [2]): Active
- inhibition (BaF3 [3]): inactive
- inhibition (BaF3 [4]): inactive
- inhibition (PC-9 [5]): Active
- inhibition (BaF3 [6]): inactive
- Activity (NCI-H460): Active
- inhibition (BaF3 [7]): inactive
- inhibition (BaF3 [8]): inactive
- inhibition (PC-9 [9]): Active
- inhibition (BaF3 [10]): inactive
- Activity (A549): Active
- inhibition (BaF3 [11]): inactive

SMILES: COc1cc(N2CCC(N3CCN(C)CC3)CC2)ccc1Nc1ncc(Cl)c(Nc2ccccc2S(=O)(=O)C(C)C)n1
- inhibition (BaF3 [12]): inactive
- inhibition (BaF3 [13]): inactive
- inhibition (BaF3 [14]): inactive
- inhibition (BaF3 [15]): inactive

SMILES: C=CC(=O)Nc1cc(Nc2nccc(-c3cn(C)c4ccccc34)n2)c(OC)cc1N(C)CCN(C)C
- inhibition (PC-9 [16]): Active
- Activity [17]: inactive
- inhibition (PC-9 [1]): Active
- inhibition (PC-9 [2]): Active
- inhibition (PC-9 [18]): Active
- inhibition (BaF3 [3]): inactive
- inhibition (BaF3 [4]): inactive
- inhibition (PC-9 [5]): Active
- Activity (PC-9 [19]): Active
- Activity (PC-9 [20]): inactive
- Activity (PC-9 [21]): Active
- inhibition (BaF3 [6]): inactive
- Activity (NCI-H460): Active
- inhibition (BaF3 [7]): inactive
- inhibition (BaF3 [8]): inactive
- inhibition (PC-9 [9]): Active
- inhibition (BaF3 [10]): inactive
- Activity (A549): Active
- inhibition (BaF3 [11]): inactive

SMILES: Cc1cc(Nc2ncc(Cl)c(Nc3ccccc3S(=O)(=O)C(C)C)n2)c(OC(C)C)cc1C1CCNCC1
- inhibition (BaF3 [12]): inactive
- inhibition (BaF3 [13]): inactive
- inhibition (BaF3 [14]): inactive
- inhibition (BaF3 [15]): inactive
